Data reported in ChEMBL document CHEMBL3044673, “Design, synthesis and insecticidal activity of novel phenylpyrazoles containing a 2,2,2-trichloro-1-alkoxyethyl moiety” (2010).

Legend:
Type in all cases: functional
Plutella xylostella [1] = experiment: Insecticidal activity against Plutella xylostella (diamondback moth) grown on compound pre-treated fresh cabbage leaves assessed as insect mortality at 10 mg/kg measured 3 days post compound treatment by leaf-dip method; details: for mortality at 10 mg/kg: Plutella xylostella; for mortality: 10 mg/kg
Summary of the method: (§1)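 Leaf-dip stomach-toxicity assay on laboratory-reared diamondback moth. Test solutions came from a 200 mg L^-1 stock in dimethylformamide, diluted with water containing TW-20. Control leaves were treated with water and dimethylformamide. Tests were held at 25±1 °C, percentage mortality was scored 3 days after treatment, and each treatment was run three times.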

Culex pipiens pallens [2] = experiment: Insecticidal activity against Culex pipiens pallens (mosquito) assessed as insect mortality at 50 ug/kg measured 1 day post compound treatment; details: 24 h
Summary of the method: (§2)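 Fourth-instar Culex pipiens pallens larvae, 20 per test, were laboratory-reared and placed in 100 mL of test solution made by adding 1 mL of compound dilution to 99 mL of water. Tests were held at 25±1 °C, percentage mortality was scored 1 day after treatment, and each test was run three times.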

Aphis craccivora [3] = experiment: Insecticidal activity against Aphis craccivora (cowpea aphid) infested tender soybean shoots exposed to 10 mg/kg test compound solution assessed as insect mortality measured 24 hr post compound treatment; details: for mortality at 10 mg/kg: Aphis craccivora, 24 h
Summary of the method: (§3)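 Soybean tender shoots carrying 60 aphids were dipped in test solutions. Solutions were made from a 200 mg L^-1 stock in dimethylformamide, diluted with water containing TW-20. Insects were laboratory-reared, tests were held at 25±1 °C, and mortality was scored.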

Aphis craccivora [4] = experiment: Insecticidal activity against Aphis craccivora (cowpea aphid) infested tender soybean shoots exposed to 5 mg/kg test compound solution assessed as insect mortality measured 24 hr post compound treatment; details: for mortality at 5 mg/kg: Aphis craccivora, 24 h; for mortality: 5 mg/kg; summary of the method: as §3
Culex pipiens pallens [5] = experiment: Insecticidal activity against Culex pipiens pallens (mosquito) assessed as insect mortality at 25 ug/kg measured 1 day post compound treatment; details: 24 h; summary of the method: as §2
Plutella xylostella [6] = experiment: Insecticidal activity against Plutella xylostella (diamondback moth) grown on compound pre-treated fresh cabbage leaves assessed as insect mortality at 25 mg/kg measured 3 days post compound treatment by leaf-dip method; details: for mortality at 25 mg/kg: Plutella xylostella; summary of the method: as §1
Plutella xylostella [7] = experiment: Insecticidal activity against Plutella xylostella (diamondback moth) grown on compound pre-treated fresh cabbage leaves assessed as insect mortality at 100 mg/kg measured 3 days post compound treatment by leaf-dip method; summary of the method: as §1
Aphis craccivora [8] = experiment: Insecticidal activity against Aphis craccivora (cowpea aphid) infested tender soybean shoots exposed to 2.5 mg/kg test compound solution assessed as insect mortality measured 24 hr post compound treatment; details: for mortality at 2.5 mg/kg: Aphis craccivora, 24 h; summary of the method: as §3
Plutella xylostella [9] = experiment: Insecticidal activity against Plutella xylostella (diamondback moth) grown on compound pre-treated fresh cabbage leaves assessed as insect mortality at 50 mg/kg measured 3 days post compound treatment by leaf-dip method; summary of the method: as §1
Plutella xylostella [10] = experiment: Insecticidal activity against Plutella xylostella (diamondback moth) grown on compound pre-treated fresh cabbage leaves assessed as insect mortality at 200 mg/kg measured 3 days post compound treatment by leaf-dip method; summary of the method: as §1
Culex pipiens pallens [11] = experiment: Insecticidal activity against Culex pipiens pallens (mosquito) assessed as insect mortality at 100 ug/kg measured 1 day post compound treatment; details: for mortality at 0.1 mg/kg: Culex pipiens, 24 h; summary of the method: as §2
Plutella xylostella [12] = experiment: Insecticidal activity against Plutella xylostella (diamondback moth) grown on compound pre-treated fresh cabbage leaves assessed as insect mortality at 2.5 mg/kg measured 3 days post compound treatment by leaf-dip method; summary of the method: as §1
Plutella xylostella [13] = experiment: Insecticidal activity against Plutella xylostella (diamondback moth) grown on compound pre-treated fresh cabbage leaves assessed as insect mortality at 5 mg/kg measured 3 days post compound treatment by leaf-dip method; details: for mortality at 5 mg/kg: Plutella xylostella; for mortality: 5 mg/kg; summary of the method: as §1
Aphis craccivora [14] = experiment: Insecticidal activity against Aphis craccivora (cowpea aphid) infested tender soybean shoots exposed to 100 mg/kg test compound solution assessed as insect mortality measured 24 hr post compound treatment; summary of the method: as §3
Aphis craccivora [15] = experiment: Insecticidal activity against Aphis craccivora (cowpea aphid) infested tender soybean shoots exposed to 200 mg/kg test compound solution assessed as insect mortality measured 24 hr post compound treatment; summary of the method: as §3
Aphis craccivora [16] = experiment: Insecticidal activity against Aphis craccivora (cowpea aphid) infested tender soybean shoots exposed to 50 mg/kg test compound solution assessed as insect mortality measured 24 hr post compound treatment; summary of the method: as §3
Aphis craccivora [17] = experiment: Insecticidal activity against Aphis craccivora (cowpea aphid) infested tender soybean shoots exposed to 25 mg/kg test compound solution assessed as insect mortality measured 24 hr post compound treatment; summary of the method: as §3
Culex pipiens pallens [18] = experiment: Insecticidal activity against Culex pipiens pallens (mosquito) assessed as insect mortality at 10 ug/kg measured 1 day post compound treatment; details: 24 h; summary of the method: as §2
Culex pipiens pallens [19] = experiment: Insecticidal activity against Culex pipiens pallens (mosquito) assessed as insect mortality at 5 ug/kg measured 1 day post compound treatment; details: 24 h; summary of the method: as §2

Compound	mortality at 10 mg/kg (Plutella xylostella [1]) [%]	mortality at 0.05 mg/kg (Culex pipiens pallens [2]) [%]	mortality at 10 mg/kg (Aphis craccivora [3]) [%]	mortality at 5 mg/kg (Aphis craccivora [4]) [%]	mortality at 0.025 mg/kg (Culex pipiens pallens [5]) [%]	mortality at 25 mg/kg (Plutella xylostella [6]) [%]	mortality at 100 mg/kg (Plutella xylostella [7]) [%]	mortality at 2.5 mg/kg (Aphis craccivora [8]) [%]	mortality at 50 mg/kg (Plutella xylostella [9]) [%]	mortality at 200 mg/kg (Plutella xylostella [10]) [%]	mortality at 0.1 mg/kg (Culex pipiens pallens [11]) [%]	mortality at 2.5 mg/kg (Plutella xylostella [12]) [%]	mortality at 5 mg/kg (Plutella xylostella [13]) [%]	mortality at 100 mg/kg (Aphis craccivora [14]) [%]	mortality at 200 mg/kg (Aphis craccivora [15]) [%]	mortality at 50 mg/kg (Aphis craccivora [16]) [%]	mortality at 25 mg/kg (Aphis craccivora [17]) [%]	mortality at 0.01 mg/kg (Culex pipiens pallens [18]) [%]	mortality (Culex pipiens pallens [11]) [%]	also measured
CCOC(Nc1c([S+]([O-])CC)c(C#N)nn1-c1c(Cl)cc(C(F)(F)F)cc1Cl)C(Cl)(Cl)Cl (configuration not stated)	72	100	100	81	40	100	100	0	100	100	100	0	29	100	100	100	100	–	–	–
CSc1c(C#N)nn(-c2c(Cl)cc(C(F)(F)F)cc2Cl)c1NC(OCCF)C(Cl)(Cl)Cl (configuration not stated)	89	100	62	28	100	100	100	0	100	100	100	34	81	100	100	100	74	40	–	–
CC[S+]([O-])c1c(C#N)nn(-c2c(Cl)cc(C(F)(F)F)cc2Cl)c1NC(OCCF)C(Cl)(Cl)Cl (configuration not stated)	30	20	100	73	–	46	100	43	91	100	100	–	0	100	100	100	100	–	–	–
CCOC(Nc1c([S+](C)[O-])c(C#N)nn1-c1c(Cl)cc(C(F)(F)F)cc1Cl)C(Cl)(Cl)Cl (configuration not stated)	85	100	85	63	30	100	100	0	100	100	100	0	63	100	100	100	100	–	–	–
C[S+]([O-])c1c(C#N)nn(-c2c(Cl)cc(C(F)(F)F)cc2Cl)c1NC(OCCF)C(Cl)(Cl)Cl (stereo in doubt; 7d-2)	76	–	100	70	–	89	100	46	100	100	–	0	54	100	100	100	100	–	50	–
CCCOC(Nc1c(SCC)c(C#N)nn1-c1c(Cl)cc(C(F)(F)F)cc1Cl)C(Cl)(Cl)Cl (configuration not stated)	17	100	0	–	100	58	100	–	89	100	100	–	–	90	95	85	53	100	–	mortality at 0.005 mg/kg (Culex pipiens pallens [19]): 50%
C[S+]([O-])c1c(C#N)nn(-c2c(Cl)cc(C(F)(F)F)cc2Cl)c1NC(OCCF)C(Cl)(Cl)Cl (stereo in doubt; 7d-1)	–	–	–	–	–	–	–	–	–	–	–	–	–	–	–	–	–	–	20	mortality (Plutella xylostella [1]): 77%; mortality (Aphis craccivora [4]): 72%; mortality (Plutella xylostella [6]; 25 mg/kg): 92%; mortality (Aphis craccivora [8]; 2.5 mg/kg): 43%; mortality (Plutella xylostella [13]): 56%
CSc1c(C#N)nn(-c2c(Cl)cc(C(F)(F)F)cc2Cl)c1NC(OCCCl)C(Cl)(Cl)Cl (configuration not stated)	100	100	73	69	100	100	100	62	100	100	100	62	87	100	100	100	98	100	–	mortality at 0.005 mg/kg (Culex pipiens pallens [19]): 20%
C[S+]([O-])c1c(C#N)nn(-c2c(Cl)cc(C(F)(F)F)cc2Cl)c1NC(OCCCl)C(Cl)(Cl)Cl (stereo in doubt; 7e-2)	79	–	100	68	–	100	100	0	100	100	–	0	56	100	100	100	100	–	50	–
C[S+]([O-])c1c(C#N)nn(-c2c(Cl)cc(C(F)(F)F)cc2Cl)c1NC(OCCCl)C(Cl)(Cl)Cl (stereo in doubt; 7e-1)	–	40	–	–	–	–	–	–	–	–	–	–	–	–	–	–	–	–	100	mortality (Plutella xylostella [1]): 81%; mortality (Aphis craccivora [3]; 10 mg/kg): 96%; mortality (Aphis craccivora [4]): 61%; mortality (Plutella xylostella [13]): 60%
CCOC(Nc1c(SCC)c(C#N)nn1-c1c(Cl)cc(C(F)(F)F)cc1Cl)C(Cl)(Cl)Cl (configuration not stated)	18	100	0	–	100	44	100	–	96	100	100	–	–	86	90	75	35	100	–	mortality at 0.005 mg/kg (Culex pipiens pallens [19]): 0%
CC[S+]([O-])c1c(C#N)nn(-c2c(Cl)cc(C(F)(F)F)cc2Cl)c1NC(OC)C(Cl)(Cl)Cl (configuration not stated)	0	100	87	76	0	31	100	0	86	100	100	–	–	100	100	100	96	–	–	–
CC[S+]([O-])c1c(C#N)nn(-c2c(Cl)cc(C(F)(F)F)cc2Cl)c1NC(OCCCl)C(Cl)(Cl)Cl (configuration not stated)	32	0	48	0	–	46	100	–	100	100	100	–	0	100	100	100	100	–	–	–
